Published values of several laboratories.
Lines come from different studies, so protocols differ.
Effect on: ABTS scavenging

Structure (SMILES) | assay | IC50
CSc1cccc(NC(=O)Cc2c[nH]c3ccccc23)c1 |  | 1520 nM
O=C(OC[C@H]1O[C@@H](OC(=O)c2cc(O)c(O)c(O)c2)[C@H](OC(=O)c2cc(O)c(O)c(O)c2)[C@@H](OC(=O)c2cc(O)c(O)c(O)c2)[C@@H]1O)c1cc(O)c(O)c(O)c1 | absorbance | 3590 nM
COc1ccc(-c2nc3cc([N+](=O)[O-])ccc3[nH]2)cc1OCc1ccccc1 | absorbance | 1760 nM
Cc1c(C)c2c(c(C)c1O)CC[C@@](C)(CCC[C@H](C)CCC[C@H](C)CCCC(C)C)O2 |  | 8.37 µg/mL
COc1ccc(-c2nc3cc(C)c(C)cc3[nH]2)cc1OCc1ccccc1 | absorbance | 1830 nM
COc1cc(-c2oc3cc(O[C@@H]4O[C@H](CO)[C@@H](O)[C@H](O)[C@H]4O)cc(O)c3c(=O)c2O[C@@H]2O[C@H](CO)[C@@H](O)[C@H](O)[C@H]2O)ccc1O | absorbance | 41700 nM
COc1ccc(-c2nc3cc(F)ccc3[nH]2)cc1OCc1ccccc1 | absorbance | 1720 nM
CCCCCCCCOc1ccc(NC(=O)Cc2c[nH]c3ccccc23)cc1 |  | 1800 nM
COc1cc(-c2oc3cc(O)cc(O)c3c(=O)c2O[C@@H]2O[C@H](CO)[C@@H](O)[C@H](O)[C@H]2O)ccc1O | absorbance | 15300 nM
CCCCOc1ccc(NC(=O)Cc2c[nH]c3ccccc23)cc1 |  | 1780 nM
Fc1ccc2[nH]c(-c3cccc(OCc4ccccc4)c3)nc2c1 | absorbance | 1850 nM
O=C(Cc1c[nH]c2ccccc12)Nc1cccc(I)c1 |  | 1150 nM
Fc1ccc2[nH]c(-c3ccccc3OCc3ccccc3)nc2c1 | absorbance | 1770 nM
Cc1ccc(NC(=O)Cc2c[nH]c3ccccc23)cc1C |  | 1580 nM
CCOC(=O)c1cc(O)c(O)c(O)c1 | absorbance | 17700 nM
